Assay results pooled from the literature.
Each line is one published result; the experiments were not run side by side.
Target: NT-3 growth factor receptor (NTRK3, Homo sapiens, UniProt Q16288)

SMILES | effect on | action | technique | concentration | measurement | value
CC(C)(C)c1cc(C=C(C#N)C#N)cc(Br)c1O | enzyme activity | inhibitor |  | 0.5 µM | remaining activity | 104%
Cn1cc(-c2cc(F)cc(N3CCn4c(cc5c4CCCC5)C3=O)c2CO)cc(Nc2ccc(N3CCN(C4COC4)CC3)cn2)c1=O | enzyme activity | inhibitor |  | 0.1 µM | inhibition | 15%
O=c1[nH]c2ccccc2n1C1CCN(Cc2ccc(-c3[nH]c4cc5ncnc5cc4nc3-c3ccccc3)cc2)CC1 | cell-free assay |  |  | 0.5 µM | remaining signal | 116%
COc1ncccc1-c1cnn2ccc(N3CCN(C(=O)OC(C)C)CC3)nc12 | binding |  | competition with immobilised ligand | 1 µM | remaining binding | 50%
Cn1cncc1[C@@](O)(COc1ccc(C#N)cc1-c1ccc(OC(F)(F)F)cc1)c1ccc(C#N)cc1 | cell-free assay |  | competition with immobilised ligand | 1 µM | remaining binding | 99%
C#Cc1n[nH]c2c(-c3cn([C@@H](C)c4ccccc4)c(=O)[nH]c3=O)cc(F)cc12 | enzyme activity | inhibitor |  | 0.1 µM | inhibition | 11.4%
N#CC1(c2ccccn2)CCN(Cc2cc(C(=O)O)c(=O)n3ccccc23)CC1 | cell-free assay |  | competition with immobilised ligand | 1 µM | remaining binding | 70%
Cc1nn(C)cc1-c1nc2c(N3CCN(Cc4ccc(Cl)cc4)CC3)c(Cl)cnc2[nH]1 | binding |  | competition with immobilised ligand | 1 µM | remaining binding | 57%
C#Cc1n[nH]c2c(-c3cn(C(C)c4ccccn4)c(=O)[nH]c3=O)cc(F)cc12 (centres unmarked) | enzyme activity | inhibitor |  | 1 µM | inhibition | 12.3%
Cn1cc(-c2cccc(N3CCc4c(sc5c4CC(C)(C)C5)C3=O)c2CO)cc(Nc2ccncn2)c1=O | enzyme activity | inhibitor |  | 1 µM | inhibition | -8%
Nc1ncc(-c2nc(N3CCOCC3)nc(N3CCOCC3)n2)c(C(F)F)n1 | cell-free assay |  | competition with immobilised ligand | 10 µM | remaining binding | 87%
